Read-outs that look alike come from different tables or passages of the source.
Columns and labels:
WiDR cells = experiment: MTT cytotoxicity assay on WiDR colorectal cancer cells; assay type: cell-based; conditions: for IC50: Homo sapiens, WiDr, 24 h; for SI (selectivity index): ratio of IC50 in Vero versus that in WiDR cells, selective if >3
Summary of the method: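 WiDR cells grown in RPMI 1640 with 0.1 mg/mL streptomycin (5% CO2, 37°C); confluent cells seeded 1×10^4/well for 24 h, then exposed 24 h to test compound (1% DMSO solution diluted in medium) at 3.906–500 µg/mL. MTT 4 h, formazan dissolved overnight in 10% SDS/0.01 N HCl, A595. Viability vs untreated and cell-free controls; IC50 by probit, mean of three experiments; SI = Vero IC50/WiDR IC50.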

[1] = IC50 slightly higher than that of chloroquine; cited from earlier work

Compound	IC50 (WiDR cells; read-out: IC50 (µM) WiDR)	IC50 (WiDR cells; read-out: IC50 (µg/mL) WiDR)	cytotoxicity category (CSIR criteria) (WiDR cells; WiDR cell line)	cytotoxic activity (in words) (WiDR cells; WiDR cells, MTT)	SI (selectivity index) (WiDR cells)	SI (selectivity index) (WiDR cells; listed as compound 5)	antimalarial activity [1]
O=c1c2ccc(O)cc2oc2c(O)c(O)ccc12 [Compound 5, 3,4,6-trihydroxyxanthone]	37.8 ± 10.6 µM	9.23 ± 2.58 µg/mL	moderate (moderate (6.25 µg/mL < mean IC50 <15 µg/mL))	exhibited cytotoxic activity	66.39	66.40	good antimalarial activity
COc1cccc2c1C(=O)c1c(O)c3c(c(O)c1C2=O)C[C@@](O)(C(=O)CO)C[C@@H]3O[C@H]1C[C@H](N)[C@H](O)[C@H](C)O1 [Doxorubicin, doxorubicin, reference compound]	3.04 ± 0.184 µM	1.65 ± 0.19 µg/mL	–	–	49.38	–	–
